Experimental data gathered from unrelated publications.
Compare with care: the assays were run in different laboratories.
Target: Proto-oncogene tyrosine-protein kinase ROS (ROS1, Homo sapiens, UniProt P08922)

FC(F)(F)Oc1cccc(-c2cnc3ccc(-c4ccncc4)nn23)c1  remaining binding (binding; competition with immobilised ligand; 5 µM): 81%
CN(C)c1nccc(-c2cnn3ncccc23)n1  remaining binding (binding; 1 µM): 100%
O=S(=O)(NC1CCC(c2cc(F)ccc2F)(S(=O)(=O)c2ccc(Cl)cc2)CC1)C(F)(F)F (stereo not shown)  remaining binding (cell-free assay; competition with immobilised ligand; 1 µM): 100%
COc1cnc(Nc2cccc(S(N)(=O)=O)c2)nc1N1CCN(c2ccccc2)CC1  remaining binding (binding; competition with immobilised ligand; 1 µM): 99%
N#CC1(c2ccccn2)CCN(Cc2cc(C(=O)N3CCCC3)c(=O)n3ccccc23)CC1  remaining binding (cell-free assay; competition with immobilised ligand; 1 µM): 97%
C=CC(=O)N1CCC(C(=O)NCC(=O)N2CCN(c3nc(-c4cnc(N)nc4C(F)F)nc(N4CCOCC4)n3)CC2)CC1  remaining binding (binding; competition with immobilised ligand; 1 µM): 87%
O=C(c1ccc(Nc2nccc(-c3cc4ccccc4s3)n2)cc1)N1CCC(N2CCCC2)CC1  remaining binding (binding; competition with immobilised ligand; 1 µM): 65%
N[C@@H]1CCN(c2nccc(-c3cnn4ncccc34)n2)C1  remaining binding (binding; 1 µM): 72%
O=C(Nc1c[nH]nc1C(=O)NC1CCNCC1)c1cc(F)cc(F)c1  remaining binding (binding; competition with immobilised ligand; 1 µM): 100%
COc1cnc(Nc2cccc(S(N)(=O)=O)c2)nc1N1CCN(c2ccccc2)C(=O)C1  remaining binding (binding; competition with immobilised ligand; 1 µM): 100%
C[C@H]1CCN(c2nccc(-c3cnn4ncccc34)n2)C1  remaining binding (binding; 1 µM): 91%
O=C(NCCCN1CCOCC1)c1ccc(Nc2ncc(Cl)c(-c3ccc(Cl)s3)n2)cc1  remaining binding (binding; competition with immobilised ligand; 1 µM): 47%
O=C(Nc1cccnn1)N1CC(C/C=C/c2cncc(Oc3ccc(C(F)(F)F)cn3)n2)C1  remaining binding (cell-free assay; competition with immobilised ligand; 1 µM): 100%
COc1ncc2cc3ccccc3nc2c1C#N  remaining binding (cell-free assay; competition with immobilised ligand; 5 µM): 91%
c1cnn2ncc(-c3ccnc(N4CCC45COC5)n3)c2c1  remaining binding (binding; 1 µM): 100%
CO[C@H]1CC[C@H](CNc2ccc(S(=O)(=O)NC(=O)c3ccc(N4CCN(CC5=C(c6ccc(Cl)cc6)CC(C)(C)CC5)CC4)cc3Oc3cnc4[nH]ccc4c3)cc2[N+](=O)[O-])CC1  remaining binding (cell-free assay; competition with immobilised ligand; 1 µM): 72%
COc1ccnn2ncc(-c3ccnc(N(C)C)n3)c12  remaining binding (binding; 1 µM): 100%
Cc1cnc(Nc2ccc(C(=O)N3CCC(N4CCCC4)CC3)cc2)nc1-c1cc2ccccc2s1  remaining binding (binding; competition with immobilised ligand; 1 µM): 31%
O=C(NCCCC1CCCCC1)c1ccc(CNC(=O)c2cnn(-c3ccccc3)c2C(F)(F)F)cc1  remaining binding (cell-free assay; competition with immobilised ligand; 0.1 µM): 100%
Cc1cnn2ncc(-c3ccnc(N(C)C)n3)c2c1  remaining binding (binding; 1 µM): 100%
CC(=O)C1=C(C)N(c2cccc(C(F)(F)F)c2)C(=O)N[C@@H]1c1ccc(C#N)nc1  remaining binding (cell-free assay; competition with immobilised ligand; 1 µM): 100%
CN(CCCC(F)(F)F)c1nccc(-c2cnn3ncccc23)n1  remaining binding (binding; 1 µM): 79%
